EP2 mod – modulates human prostaglandin E2 receptor EP2 signaling; P43116; 0.83% of 260,000 active; EP2-expressing cells, cAMP HTRF FRET, PGE2 co-stimulation; induction, % at 25 µM; AID 940;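 active means compounds whose cAMP rise, as percent of the full-agonist control response, exceeds 60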;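 further: rat C6 glioma line stably carrying human EP2 under a CMV promoter; the protocol text gives 20 µM as final concentration; 100% = response of wells given 1 µM PGE2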
Target sequence (P43116 whole entry, looked up): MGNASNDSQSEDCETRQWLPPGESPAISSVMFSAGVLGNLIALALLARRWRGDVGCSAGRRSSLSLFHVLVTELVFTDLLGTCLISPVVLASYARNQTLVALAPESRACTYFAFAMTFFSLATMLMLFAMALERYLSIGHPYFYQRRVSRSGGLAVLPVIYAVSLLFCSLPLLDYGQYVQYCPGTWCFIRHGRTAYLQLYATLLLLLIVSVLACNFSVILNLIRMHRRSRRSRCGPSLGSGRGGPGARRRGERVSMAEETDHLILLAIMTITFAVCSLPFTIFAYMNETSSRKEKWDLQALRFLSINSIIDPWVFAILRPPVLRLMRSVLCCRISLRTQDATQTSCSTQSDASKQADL
NPY1 pot ag – human NPY-Y1 potentiation or agonism, primary screen. P25929. NPY-Y1 expressing cells, potentiator/agonist activation. activation, % at 3.6 µM. 0.37% of 220,000 active. AID 1304; in the data active means activation above about 33%, passing the limit was not always enough;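 further: cells stimulated with NPY at EC10 then isoproterenol at EC100; 0% = low agonist plus stimulus and 100% = saturating agonist plus stimulus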
Target sequence (P25929 whole entry, looked up): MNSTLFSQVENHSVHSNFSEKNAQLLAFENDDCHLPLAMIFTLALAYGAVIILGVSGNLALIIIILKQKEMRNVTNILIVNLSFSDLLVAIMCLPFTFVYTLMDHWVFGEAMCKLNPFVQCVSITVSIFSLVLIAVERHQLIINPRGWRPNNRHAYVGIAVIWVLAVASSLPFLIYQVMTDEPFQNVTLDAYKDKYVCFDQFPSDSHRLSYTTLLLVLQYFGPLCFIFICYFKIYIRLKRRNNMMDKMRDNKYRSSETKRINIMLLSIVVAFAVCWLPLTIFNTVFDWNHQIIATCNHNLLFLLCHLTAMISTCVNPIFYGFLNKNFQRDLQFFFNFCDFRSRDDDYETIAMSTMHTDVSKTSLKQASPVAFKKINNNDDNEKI
NPY-Y2 PAM-ag – potentiators or agonists of human neuropeptide Y receptor Y2; AID 1359; cells expressing NPY-Y2, potentiator/agonist read-out; 0.45% of 220,000 active; activation, % at 3.6 µM; in the data active means activation above about 27%;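 further: cells stimulated with NPY near EC25 plus isoproterenol at EC100; 0% = vehicle plus submaximal agonist and 100% = vehicle plus saturating agonist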
NPY Y2 blocker – antagonists of human neuropeptide Y receptor Y2. 0.99% of 140,000 active. P49146. NPY-Y2 expressing cells, antagonist mode. inhibition, % at 2.7 µM; in the data active means inhibition above about 17%;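 further: 0% = vehicle with agonist challenge and 100% = reference antagonist with challenge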
NPY-Y1 antag – antagonists of human neuropeptide Y receptor Y1. inhibition, % at 3.6 µM. P25929. 1% of 200,000 active. HEK293-CNG Y1 cells, membrane potential fluorescence; NPY at EC95, then isoproterenol. AID 1040;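 active means inhibition above the campaign mean inhibition of all tested compounds plus 3 SD, cut at about 20% in these data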;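 further: 0% = DMSO wells given NPY plus isoproterenol and 100% = isoproterenol alone without NPY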
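Material: HEK293 Y1/CNG channel cell line; also added: NPY (25 nM), isoproterenol (1 µM), Ro 20-1724 (25 µM); doses: one concentration, 3.6 µM, in 0.4% DMSO; schedule: compound incubation 1 h at room temperature, readout 45 min post-stimulation; technique: membrane potential fluorescence; measure: fluorescence ratio normalized to % inhibition between controls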
PGE2 EP2 inh – blocks the human prostaglandin E2 receptor EP2 | C6 glioma cells expressing human EP2, cAMP TR-FRET; cells stimulated with saturating PGE2 | P43116 | AID 1422 | inhibition, % at 25 µM | 0.52% of 260,000 active;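 active means percent inhibition above 40 after rounding to a whole number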;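 further: rat C6 glioma host cells with rolipram phosphodiesterase inhibitor present; the protocol text gives 20 µM as final concentration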
Active calls of the source: *; . = no result shown; ! = not confirmed by another sample. The list is not random: actives were taken first. Their share in the collection is about 2.8%.

SMILES | EP2 mod | NPY1 pot ag | NPY-Y2 PAM-ag | NPY Y2 blocker | NPY-Y1 antag | PGE2 EP2 inh
COc1cccc(-c2[nH]ncc2CN2CCC(O)(c3ccccc3C)CC2)c1 | -12.2 | . | . | . | . | 6.5
CCCn1c(SCC(=O)N2CCN(c3ccccc3)CC2)nc2ccccc2c1=O | -29.7 | -28.3 | -22.6 | 19.4* | 21.5* | 11.4
COc1ccc(F)c(CN(CCCn2ccnc2)Cc2ccc(C)s2)c1 | 29.9 | . | . | . | . | 2.6
C=C(C)Cn1c(SCCC)nc2ccccc2c1=O | 94.3* | . | . | . | . | 13.7
O=C(Cc1ccc(F)cc1)N1CCC[C@@H]1Cn1nc(-c2cccs2)ccc1=O | -23.6 | . | . | . | . | 3.4
CC1CCN(C2=C(NS(=O)(=O)c3ccccc3)C(=O)c3ccccc3C2=O)CC1 | -6.7 | 95.4* | 77.5* | . | . | 10.0
Cc1ccc2nc(-c3ccc(NC(=O)C4CCCO4)cc3)sc2c1 (stereo not drawn) | -106.4 | . | . | . | . | 31.0
N#Cc1nc(COc2ccc(Cl)cc2)oc1N1CCN(Cc2ccccc2)CC1 | -10.0 | -49.1 | -37.4 | 32.1* | 33.5* | 11.2
CCOC(=O)Cc1csc(NC(=O)CCC(=O)O)n1 | 8.3 | 13.2 | -2.0 | . | . | 11.3
Cc1cc2cccc(C)c2nc1SCC(=O)OC(C)C | 50.1 | . | . | . | . | 4.0
C=CCn1c(=S)[nH]c2scc(-c3cccs3)c2c1=O | -20.3 | -16.8 | -1.7 | . | 4.2 | 62.9*
COC(=O)CSc1nc2c(c(-c3ccc(O)cc3)c1C#N)CCCC2 | 61.8* | -15.3 | -5.0 | . | 9.7 | 3.3
CCC(Sc1nc(C)cc(=O)[nH]1)C(=O)Nc1nnc(C)s1 (stereo not drawn) | 3.0 | -18.9 | -0.8 | 1.2 | -4.5 | 10.3
Cc1nn2c(C3CCCN(C(=O)OC(C)(C)C)C3)ccnc2c1-c1cccs1 (stereo not drawn) | 0.0 | . | . | . | . | .
COC(=O)CCCCCN1C(=O)/C(=C\c2ccncc2)SC1=S | -40.2 | -4.8 | 7.4 | . | . | 50.7*
CCN(CC)P(=O)(Nc1ccc(C)cc1Br)c1ccc(N(C)C)cc1NC(=O)c1ccco1 (stereo not drawn) | 64.6* | 12.9 | -8.1 | . | 5.9 | 14.6
COc1ccccc1NC(=O)N(Cc1ccc(F)cc1)Cc1nc2ccccc2c(=O)[nH]1 | 30.5 | . | . | . | . | 7.3
COCCNc1cn[nH]c(=O)c1Cl | -7.0 | . | . | . | . | 12.6
COc1cccc2sc(Nc3nc(-c4ccncc4)cs3)nc12 | -13.8 | 40.4* | 35.2* | . | -13.9 | 0.8
NC(=O)CNc1n[nH]c(=S)[nH]c1=O | 18.6 | 8.1 | -9.3 | . | -3.7 | 8.8
COc1ccc(C(Nc2ccccn2)c2c(NC(=O)c3ccco3)sc(C)c2C)cc1 (stereo not drawn) | -0.9 | 8.8 | 15.6 | -0.8 | 2.9 | 7.1
O=C(COC(=O)c1ccco1)Nc1ccc(F)cc1 | -24.8 | . | . | . | . | 3.4
O=C(N/N=C/c1cn(-c2cccs2)nc1-c1ccccc1)c1ccc(O)cc1 | -37.6 | 10.0 | 5.9 | -3.0 | -5.8 | 41.5*
COc1cc(OC)c(C2C3=C(CCCC3=O)NC3=C2C(=O)c2ccccc23)cc1OC (stereo not drawn) | -18.0 | . | . | . | . | 7.3
OC(CNCCNc1ncccc1C(F)(F)F)COc1ccc(F)cc1 (stereo not drawn) | -37.8 | 86.0* | 61.4* | . | . | 1.9
SMILES | EP2 mod | NPY1 pot ag | NPY-Y2 PAM-ag | NPY Y2 blocker | NPY-Y1 antag | PGE2 EP2 inh
CCc1nn(Cn2nnc3ccccc32)c(=O)c2cc3ccsc3n12 | 26.8 | . | . | . | . | 3.4
O=C1c2ccccc2C(=O)c2c(NCCCN(CCO)CCO)cccc21 | -77.0 | 52.6* | 38.9* | . | -13.1 | 15.8
CCC(C)NC(=O)C(=O)NCc1ccco1 (stereo not drawn) | 17.4 | . | . | . | . | 4.9
CCc1nnc(NS(=O)(=O)c2ccc(NC(=S)NC(=O)c3ccc(Br)cc3)cc2)s1 | -79.1 | -9.8 | -4.7 | 2.0 | 1.5 | 59.2*
CCOc1cc(S(=O)(=O)NCc2cccc(OC)c2)c(OCC)cc1-n1cnnn1 | 16.2 | . | . | . | . | 4.2
NC(N)=NC(N)=Nc1c(F)c(F)c(F)c(F)c1F | -122.5 | . | . | . | . | 63.8*
COc1ccc([C@@H](Nc2ncccn2)c2cc3c(cc2O)OCO3)cc1 | 11.9 | . | . | . | . | 52.7*
Cn1c(=S)[nH]c2scc(-c3cccs3)c2c1=O | -24.8 | -17.0 | -16.6 | . | 8.7 | 78.5*
Cc1ccc(C)c(C2=C/C(=C/c3ccc([N+](=O)[O-])o3)C(=O)O2)c1 | -55.9 | . | . | . | . | 9.9
CCOC(=O)c1c(C2COc3ccccc3O2)csc1NC(=O)c1ccccc1 (stereo not drawn) | 31.9 | 10.3 | 4.9 | -0.6 | 4.4 | 5.4
COc1ccc(-c2noc(C(=O)NCc3ccccc3Cl)n2)cc1OC | -50.3 | -10.2 | -5.8 | . | 24.9* | 8.0
Nc1ccn([C@@H]2O[C@H](CO)[C@@H](O)C2O)c(=O)n1 (stereo partly drawn) | . | -4.1 | 8.8 | . | 2.7 | 14.4
COc1ccc(-n2c(COc3ccc4ccccc4c3)nnc2SCC(=O)NCc2ccco2)cc1 | -6.4 | -13.7 | -11.3 | 4.2 | -1.2 | 9.8
COc1ccc(Oc2nc(-c3ccccc3)ncc2C(=O)O)cc1 | 24.9 | -10.8 | -3.3 | . | 3.3 | 2.6
CCOC(=O)Cn1nnnc1CN(Cc1ccccc1)Cc1cc2c(C)cc(C)cc2[nH]c1=O | 65.0* | . | . | . | . | 14.9
COCCN1CC(=O)N(c2cccc(C)c2C)C(c2ccc(Cl)cc2)C1=O (stereo not drawn) | 12.6 | -10.1 | 7.4 | -0.3 | 2.8 | 16.4
CCCc1cc(C(=O)N[C@H](Cn2nc(-c3cccs3)ccc2=O)C(C)C)no1 | 25.1 | . | . | . | . | .
Cc1[nH]c2ccccc2c1-c1cc(-c2cc(-c3c(C)[nH]c4ccccc34)on2)no1 | -23.1 | . | . | . | . | 47.1*
COC(=O)n1c(=S)oc2cc(Cl)ccc21 | 43.1 | -32.7 | -5.1 | 1.6 | 8.4 | 2.1
O=[N+]([O-])c1ccc(C2=Nn3c(nnc3-c3ccc(Cl)cc3)SC2)o1 | -31.3 | . | . | . | . | 73.3*
COc1ccc(C(=O)NC(=S)Nc2ccc(S(=O)(=O)Nc3nccs3)cc2)cc1 | -121.3 | . | . | . | . | 49.4*
O=S(=O)(Nc1nc2ccccc2nc1N1CCN(c2ccccc2)CC1)c1ccc(F)cc1 | -4.0 | 10.1 | 11.0 | 2.8 | -2.6 | 10.7
Cc1ccc(C(O)CN2CCC3(CC2)CC(O)c2cc(Cl)ccc2O3)cc1 (stereo not drawn) | -75.0 | . | . | . | . | 6.3
CC(C)Cn1c(=O)c(C(=O)NCc2ccccn2)c(O)c2ccccc21 | 61.9* | -1.9 | 7.8 | 4.1 | 5.1 | 14.9
CCC(C)NC(=O)CSc1nnc(-c2ccoc2C)n1CC (stereo not drawn) | -2.2 | . | . | . | . | 8.4
NC(=O)CSc1nnc(CNc2cccc(Cl)c2)o1 | -8.2 | . | . | . | . | 7.9
Cc1ccc2[nH]c(CCN(C)C)c(CSCc3c(CCN(C)C)[nH]c4ccc(C)cc34)c2c1 | -155.2 | . | . | . | . | 127.0*
COc1cccc(C(O)CN2CCC3(CC2)CC(O)c2cc(C)ccc2O3)c1 (stereo not drawn) | -39.4 | . | . | . | . | 9.5
